Test results as given in ChEMBL document CHEMBL5724801, “EUbOPEN Chemogenomics Library - Multiplex” (2024).
Where “and” joins values, the source holds several entries; their conditions need not be identical. Equal entries are not always repeated.

What was measured:
[1] = system: U2OS; assay: Multiplex assay against U2OS; assay type: toxicity, cell-based; conditions: human
Outline: (§1)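 Live cells were stained at seeding with Hoechst33342, BioTracker Green Microtubule Cytoskeleton Dye, MitoTracker Red and Annexin V Alexa Fluor 680, then imaged on a CQ1 microscope at 37°C and 5% CO2 after compound addition. CellPathfinder machine-learning gating split cells into Hoechst high-intensity objects or normal cells. Normal cells were split into healthy, pyknosed or fragmented nuclei, and pyknosed cells into mitotic or apoptotic. Tubulin, mitochondrial-mass and membrane-permeability phenotypes are per cents of healthy-nucleus cells.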

[2] = system: HEK-293T; assay: Multiplex assay against HEK293T; assay type: toxicity, cell-based; conditions: human; outline: as §1
[3] = 12 h, 1 µM, compound concentration 1 uM
[4] = 12 h, 10 µM, compound concentration 10 uM
[5] = 24 h, 1 µM, compound concentration 1 uM
[6] = 24 h, 10 µM, compound concentration 10 uM
[7] = 48 h, 1 µM, compound concentration 1 uM
[8] = 48 h, 10 µM, compound concentration 10 uM

Cc1onc(-c2ccccc2Cl)c1C(=O)N(C)c1ccc(Cl)cc1
Population Apoptotic (%) [1, 3]: 82% and 78% | Population Fragmented Nuclei (%) [1, 3]: 26% and 10% | Population Healthy Nuclei (%) [1, 3]: 67% and 79% | Population Hoechst High Intensity Objects (%) [1, 3]: 0% and 1% | Population Membrane Permeable-Phenotype (%) [1, 3]: 3% and 4% | Population Mitochondria Different-Phenotype (%) [1, 3]: 2% and 1% | Population Mitotic Cells (%) [1, 3]: 17% and 21% | Population Normal (%) [1, 3]: 99% and 98% | Population Pyknosed Nuclei (%) [1, 3]: 6% and 10% | Population Tubulin-Different-Phenotype (%) [1, 3]: 1% and 3% | Total Cell Count [1, 3]: 277 and 136 | Population Apoptotic (%) [1, 4]: 79% and 77% | Population Fragmented Nuclei (%) [1, 4]: 28% and 24% | Population Healthy Nuclei (%) [1, 4]: 58% and 56% | Population Hoechst High Intensity Objects (%) [1, 4]: 4% and 0% | Population Membrane Permeable-Phenotype (%) [1, 4]: 12% and 7% | Population Mitochondria Different-Phenotype (%) [1, 4]: 5% and 6% | Population Mitotic Cells (%) [1, 4]: 20% and 22% | Population Normal (%) [1, 4]: 95% and 99% | Population Pyknosed Nuclei (%) [1, 4]: 12% and 19% | Population Tubulin-Different-Phenotype (%) [1, 4]: 5% and 4% | Total Cell Count [1, 4]: 244 and 113 | Population Apoptotic (%) [1, 5]: 100% and 83% | Population Fragmented Nuclei (%) [1, 5]: 23% and 11% | Population Healthy Nuclei (%) [1, 5]: 70% and 81% | Population Hoechst High Intensity Objects (%) [1, 5]: 0% and 1% | Population Membrane Permeable-Phenotype (%) [1, 5]: 2% and 4% | Population Mitochondria Different-Phenotype (%) [1, 5]: 2% and 5% | Population Mitotic Cells (%) [1, 5]: 0% and 16% | Population Normal (%) [1, 5]: 99% and 98% | Population Pyknosed Nuclei (%) [1, 5]: 5% and 7% | Population Tubulin-Different-Phenotype (%) [1, 5]: 0% and 2% | Total Cell Count [1, 5]: 328 and 168 | Population Apoptotic (%) [1, 6]: 72% and 64% | Population Fragmented Nuclei (%) [1, 6]: 26% and 20% | Population Healthy Nuclei (%) [1, 6]: 62% and 66% | Population Hoechst High Intensity Objects (%) [1, 6]: 3% | Population Membrane Permeable-Phenotype (%) [1, 6]: 11% and 8% | Population Mitochondria Different-Phenotype (%) [1, 6]: 6% and 7% | Population Mitotic Cells (%) [1, 6]: 27% and 35% | Population Normal (%) [1, 6]: 96% | Population Pyknosed Nuclei (%) [1, 6]: 11% and 13% | Population Tubulin-Different-Phenotype (%) [1, 6]: 4% and 7% | Total Cell Count [1, 6]: 299 and 129 | Population Apoptotic (%) [1, 7]: 87% and 89% | Population Fragmented Nuclei (%) [1, 7]: 16% and 12% | Population Healthy Nuclei (%) [1, 7]: 75% | Population Hoechst High Intensity Objects (%) [1, 7]: 2% and 1% | Population Membrane Permeable-Phenotype (%) [1, 7]: 4% and 1% | Population Mitochondria Different-Phenotype (%) [1, 7]: 3% and 2% | Population Mitotic Cells (%) [1, 7]: 12% and 10% | Population Normal (%) [1, 7]: 97% and 98% | Population Pyknosed Nuclei (%) [1, 7]: 7% and 11% | Population Tubulin-Different-Phenotype (%) [1, 7]: 2% and 1% | Total Cell Count [1, 7]: 450 and 252 | Population Apoptotic (%) [1, 8]: 69% and 90% | Population Fragmented Nuclei (%) [1, 8]: 22% and 23% | Population Healthy Nuclei (%) [1, 8]: 67% and 65% | Population Hoechst High Intensity Objects (%) [1, 8]: 3% and 2% | Population Membrane Permeable-Phenotype (%) [1, 8]: 10% and 9% | Population Mitochondria Different-Phenotype (%) [1, 8]: 5% | Population Mitotic Cells (%) [1, 8]: 30% and 10% | Population Normal (%) [1, 8]: 96% and 97% | Population Pyknosed Nuclei (%) [1, 8]: 9% and 11% | Population Tubulin-Different-Phenotype (%) [1, 8]: 4% and 3% | Total Cell Count [1, 8]: 413 and 182 | Population Apoptotic (%) [2, 3]: 35% and 37% | Population Fragmented Nuclei (%) [2, 3]: 8% and 3% | Population Healthy Nuclei (%) [2, 3]: 79% and 84% | Population Hoechst High Intensity Objects (%) [2, 3]: 9% and 6% | Population Membrane Permeable-Phenotype (%) [2, 3]: 0% | Population Mitochondria Different-Phenotype (%) [2, 3]: 41% and 59% | Population Mitotic Cells (%) [2, 3]: 64% and 62% | Population Normal (%) [2, 3]: 90% and 93% | Population Pyknosed Nuclei (%) [2, 3]: 12% | Population Tubulin-Different-Phenotype (%) [2, 3]: 25% | Total Cell Count [2, 3]: 375 and 320 | Population Apoptotic (%) [2, 4]: 38% and 45% | Population Fragmented Nuclei (%) [2, 4]: 7% and 4% | Population Healthy Nuclei (%) [2, 4]: 79% and 80% | Population Hoechst High Intensity Objects (%) [2, 4]: 12% and 6% | Population Membrane Permeable-Phenotype (%) [2, 4]: 0% | Population Mitochondria Different-Phenotype (%) [2, 4]: 49% and 65% | Population Mitotic Cells (%) [2, 4]: 61% and 54% | Population Normal (%) [2, 4]: 87% and 93% | Population Pyknosed Nuclei (%) [2, 4]: 13% and 14% | Population Tubulin-Different-Phenotype (%) [2, 4]: 43% and 35% | Total Cell Count [2, 4]: 357 and 330 | Population Apoptotic (%) [2, 5]: 23% and 42% | Population Fragmented Nuclei (%) [2, 5]: 9% and 5% | Population Healthy Nuclei (%) [2, 5]: 81% | Population Hoechst High Intensity Objects (%) [2, 5]: 5% and 3% | Population Membrane Permeable-Phenotype (%) [2, 5]: 1% | Population Mitochondria Different-Phenotype (%) [2, 5]: 21% and 44% | Population Mitotic Cells (%) [2, 5]: 76% and 57% | Population Normal (%) [2, 5]: 94% and 96% | Population Pyknosed Nuclei (%) [2, 5]: 9% and 12% | Population Tubulin-Different-Phenotype (%) [2, 5]: 14% and 18%
